# PMC5222895 (Drugs & Aging, 2016)
# Columns and labels:
# Assay type in all cases: in vivo, human
# [1] = Free serum insulin aspart pharmacokinetics after single subcutaneous dosing; details: single s.c. 0.2 U/kg
# How it was run: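 Same crossover dosing (0.2 U/kg s.c., fasted). Blood sampled before dosing, every 2 min to 20 min, every 5 min to 80 min, every 10 min to 2 h, every 15 min to 3 h, then 3.5–12 h. Free (PEG-precipitated) serum insulin aspart measured by validated specific ELISA, LLOQ 10 pmol/L. Pre-LLOQ concentrations imputed by compartmental modelling for initial AUC portion.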
# [2] = test system: subjects with type 1 diabetes mellitus; assay: Euglycaemic glucose clamp; details: single s.c. 0.2 U/kg
# How it was run: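 Single 0.2 U/kg s.c. dose into the lower abdominal wall in randomised two-visit crossover (3–12 day washout), elderly (≥65 y) and younger (18–35 y) T1DM subjects, morning after overnight fast. Euglycaemic clamp, BG target 5.5 mmol/L, up to 12 h. GIR logged every minute. Partial and total AUCGIR taken from raw profiles. Least square means; age-group ratios with 95% CI.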
# [3] = test system: subjects with type 1 diabetes mellitus; assay: Safety assessments
# How it was run: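 Monitored from dosing to follow-up 7–21 days after second dose: adverse events, injection-site local tolerability, hypoglycaemic episodes, laboratory safety, physical exam, vital signs, ECG. Hypoglycaemia confirmed if severe (ADA, third-party assistance) or plasma glucose <3.1 mmol/L. Summarised descriptively for subjects receiving at least one dose.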
# [4] = elderly (≥65 years) T1DM, least square mean, n = 30
# [5] = elderly and younger adults with T1DM, single s.c. 0.2 U/kg
substance,measurement,setting,value
insulin aspart,"AUCIAsp,0-t, ratio of elderly/younger adults [95% CI]","[1]; age group ratio, T1DM",1.32 [1.09–1.59]
same,"C max, ratio of elderly/younger adults [95% CI]","[1]; age group ratio, T1DM",1.20 [0.96–1.50]
same,t Early 50% Cmax,[1]; [4],28.0 min
same,t max,[1]; [4],1.07 h
same,C max (maximum insulin aspart concentration),"[1]; elderly T1DM, least square mean, n = 30",0.3676 nM
same,"GIRmax, ratio of elderly/younger adults [95% CI]","[2]; age group ratio, T1DM",0.78 [0.60–1.01]
same,"AUCGIR,0-t, ratio of elderly/younger adults [95% CI]","[2]; age group ratio, T1DM, primary endpoint for faster aspart",0.85 [0.67–1.07]
same,"AUCGIR,0-t (total glucose-lowering effect)","[2]; elderly T1DM, clamp up to 12 h, least square mean, n = 22",1012.5 mg/kg
same,Injection-site reactions,[3]; during the trial,no injection-site reactions
same,Adverse events of moderate intensity,[3]; [5],eight
same,Serious adverse events,[3]; [5],no serious adverse events
same,Tolerability,[3]; [5],well-tolerated
same,Confirmed hypoglycaemic episodes,"[3]; severe (ADA) or plasma glucose <3.1 mmol/L, during the trial",No confirmed hypoglycaemic episodes
